Data as given in ChEMBL document CHEMBL1135784, “Novel antibiotics for the treatment of gram-positive bacterial infections” (J Med Chem, 2002).
≈ marks a conversion by molar mass, not a printed value.

Assays:
Format in all cases: functional
Enterococcus faecalis = assay: Evaluated for its antibacterial activity against Enterococcus faecalis 18513
How it was run: (§1)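 Broth microdilution in AOAC broth with 4% dextrose, with compounds at 0.125-64 µg/mL. Inoculum was a 1:50 dilution of an overnight culture. Incubation at 37 °C with 8-10% CO₂ for about 20 h. MIC read as the first concentration showing no visible growth.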

Enterococcus faecium = assay: Evaluated for its antibacterial activity against Enterococcus faecium L4001; how it was run: as §1
[1] = system: Staphylococcus epidermidis; assay: Evaluated for its antibacteria activity against Staphylococcus epidermidis 18570
How it was run: (§2)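 Broth microdilution in AOAC broth with 4% dextrose. Compounds tested over 0.125-64 µg/mL. Wells inoculated with a 1:500 dilution of an overnight culture. Plates incubated at 37 °C under 8-10% CO₂ and read after about 20 h. MIC taken as the first concentration with no visible growth.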

Streptococcus pneumoniae = assay: Evaluated for its antibacterial activity against Streptococcus pneumoniae G9a
How it was run: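 For S. pneumoniae, microdilution used BHI broth diluted 1:10 with 10% bovine serum, and compounds at 0.125-64 µg/mL. Wells received a 1:50 dilution of an overnight culture. Plates were kept at 37 °C in 8-10% CO₂ and read after about 20 h. MIC was the lowest concentration without visible growth.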

Staphylococcus aureus [2] = assay: Evaluated for its antibacterial activity against Staphylococcus aureus 133; how it was run: as §2
Streptococcus pyogenes = assay: Evaluated for its antibacterial activity against Str. Pyogenes wacker; how it was run: as §1
Escherichia coli = assay: Evaluated for its inhibitory activity against prokaryotic translation by using Escherichia coli transcription-translation assay
How it was run: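 Coupled E. coli transcription-translation system with a luciferase reporter; inhibition of bacterial translation measured by luminescence read-out.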

Staphylococcus aureus [3] = assay: Evaluated for its antibacteria activity against Staphylococcus aureus; how it was run: as §2

Row | SMILES | MIC (Enterococcus faecalis) | MIC (Enterococcus faecium) | MIC [1] | MIC (Streptococcus pneumoniae) | MIC (Staphylococcus aureus [2]) | MIC (Streptococcus pyogenes) | IC50 (Escherichia coli) | MIC (Staphylococcus aureus [3])
1 | CN(C(=O)C[C@@H](N)CCCN=C(N)N)C1CN=C(NC(N)=O)NC1=O (stereo not given in full) | > 16 µg/mL | 2 µg/mL (≈ 5.63 µM) | 0.25 µg/mL (≈ 0.703 µM) | 16 µg/mL (≈ 45 µM) | 0.25 µg/mL (≈ 0.703 µM) | 8 µg/mL (≈ 22.5 µM) |  | 
2 | C/N=C(/N)NCCC[C@H](N)CC(=O)N(C)C1CN=C(NC(N)=O)NC1=O (stereo not given in full) | 64 µg/mL (≈ 173 µM) | 16 µg/mL (≈ 43.3 µM) | 0.13 µg/mL (≈ 0.352 µM) | 16 µg/mL (≈ 43.3 µM) | 0.8 µg/mL (≈ 2.17 µM) | 4 µg/mL (≈ 10.8 µM) | 500 nM | 
3 | C/N=C(/N)N(C)CCC[C@H](N)CC(=O)N(C)C1CN=C(NC(N)=O)NC1=O.Cl.Cl (stereo not given in full) | > 64 µg/mL | 8 µg/mL | 0.5 µg/mL | 32 µg/mL | 0.4 µg/mL | 8 µg/mL | 400 nM | 
4 | CN(CCC[C@H](N)CC(=O)N(C)C1CN=C(NC(N)=O)NC1=O)C(=N)N (stereo not given in full) | 64 µg/mL (≈ 173 µM) | 2 µg/mL (≈ 5.41 µM) | 0.12 µg/mL (≈ 0.325 µM) | 4 µg/mL (≈ 10.8 µM) | 0.025 µg/mL (≈ 0.0677 µM) | 0.5 µg/mL (≈ 1.35 µM) | 60 nM | 
5 | CC(C)/N=C(/N)NCCC[C@H](N)CC(=O)N(C)C1CN=C(NC(N)=O)NC1=O (stereo not given in full) |  |  |  |  | 12.5 µg/mL (≈ 31.4 µM) |  | 12500 nM | 
6 | C/C(N)=N/CCC[C@H](N)CC(=O)N(C)C1CN=C(NC(N)=O)NC1=O (stereo not given in full) | > 64 µg/mL | 16 µg/mL (≈ 45.1 µM) | 0.2 µg/mL (≈ 0.564 µM) | 16 µg/mL (≈ 45.1 µM) | 0.2 µg/mL (≈ 0.564 µM) | 1 µg/mL (≈ 2.82 µM) | 100 nM | 0.2 µg/mL (≈ 0.564 µM)
7 | CC(C)C(=N)NCCC[C@H](N)CC(=O)N(C)C1CN=C(NC(N)=O)NC1=O (stereo not given in full) |  |  |  |  | 3.2 µg/mL (≈ 8.37 µM) |  |  | 
8 | CC/N=C(/N)NCCC[C@H](N)CC(=O)N(C)C1CN=C(NC(N)=O)NC1=O (stereo not given in full) |  |  |  |  | 6.3 µg/mL (≈ 16.4 µM) |  | 12500 nM | 
